In ChEMBL document CHEMBL3352604, “Development of novel azabenzofuran TRPA1 antagonists as in vivo tools” (Bioorg Med Chem Lett, 2014):
pEC50, pIC50: −log10 of the molar value. In brackets after ≈: the same amount, converted by molar mass. Activity calls are given as the source filed them. The calls are words filed in the database; no cut-off is given here.

Columns and labels:
[1] = target: T1, Transient receptor potential cation channel subfamily A member 1 (Rattus norvegicus, UniProt Q6RI86); experiment: Antagonist activity at rat TRPA1 assessed as inhibition of AITC-induced calcium uptake by [45Ca2+] fluorimetry assay
T1 sequence (Q6RI86 whole entry): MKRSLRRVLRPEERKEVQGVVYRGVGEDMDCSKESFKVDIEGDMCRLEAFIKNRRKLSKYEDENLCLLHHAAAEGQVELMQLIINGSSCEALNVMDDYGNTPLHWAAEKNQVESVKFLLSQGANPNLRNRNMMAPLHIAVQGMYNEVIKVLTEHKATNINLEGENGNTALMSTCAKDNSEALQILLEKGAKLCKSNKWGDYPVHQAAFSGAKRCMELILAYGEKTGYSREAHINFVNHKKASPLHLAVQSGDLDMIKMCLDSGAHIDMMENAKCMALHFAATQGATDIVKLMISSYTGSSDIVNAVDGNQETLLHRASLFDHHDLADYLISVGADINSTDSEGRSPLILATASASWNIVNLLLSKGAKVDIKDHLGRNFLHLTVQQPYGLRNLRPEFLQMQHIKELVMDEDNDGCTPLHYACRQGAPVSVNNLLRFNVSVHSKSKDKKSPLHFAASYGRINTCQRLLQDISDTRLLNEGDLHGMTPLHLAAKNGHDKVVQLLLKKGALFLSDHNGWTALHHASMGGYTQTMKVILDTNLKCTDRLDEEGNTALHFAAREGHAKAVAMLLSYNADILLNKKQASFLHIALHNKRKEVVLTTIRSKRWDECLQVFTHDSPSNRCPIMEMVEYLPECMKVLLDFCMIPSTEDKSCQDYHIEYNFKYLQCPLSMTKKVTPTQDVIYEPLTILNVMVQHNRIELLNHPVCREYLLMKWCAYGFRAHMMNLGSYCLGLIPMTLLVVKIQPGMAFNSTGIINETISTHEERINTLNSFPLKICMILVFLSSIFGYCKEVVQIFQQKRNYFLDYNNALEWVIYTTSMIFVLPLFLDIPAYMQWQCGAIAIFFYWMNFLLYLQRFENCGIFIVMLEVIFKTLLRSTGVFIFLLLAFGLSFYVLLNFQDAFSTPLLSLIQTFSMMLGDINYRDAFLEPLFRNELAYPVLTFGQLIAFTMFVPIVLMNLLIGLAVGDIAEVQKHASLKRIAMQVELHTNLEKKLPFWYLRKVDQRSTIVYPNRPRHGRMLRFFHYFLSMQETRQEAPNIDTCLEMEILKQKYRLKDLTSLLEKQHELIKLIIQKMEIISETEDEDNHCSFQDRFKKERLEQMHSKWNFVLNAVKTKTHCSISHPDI
Outline: (§1)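 Antagonism read by 45Ca2+ fluorimetry in cells expressing rat or human TRPA1. IC50 determined. Where no IC50 was obtained, % inhibition was measured at a single 2 μM point.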

[2] = target: T2, Transient receptor potential cation channel subfamily A member 1 (Homo sapiens, UniProt O75762); experiment: Agonist activity at human TRPA1 by [45Ca2+] fluorimetry assay
T2 sequence (O75762 whole entry): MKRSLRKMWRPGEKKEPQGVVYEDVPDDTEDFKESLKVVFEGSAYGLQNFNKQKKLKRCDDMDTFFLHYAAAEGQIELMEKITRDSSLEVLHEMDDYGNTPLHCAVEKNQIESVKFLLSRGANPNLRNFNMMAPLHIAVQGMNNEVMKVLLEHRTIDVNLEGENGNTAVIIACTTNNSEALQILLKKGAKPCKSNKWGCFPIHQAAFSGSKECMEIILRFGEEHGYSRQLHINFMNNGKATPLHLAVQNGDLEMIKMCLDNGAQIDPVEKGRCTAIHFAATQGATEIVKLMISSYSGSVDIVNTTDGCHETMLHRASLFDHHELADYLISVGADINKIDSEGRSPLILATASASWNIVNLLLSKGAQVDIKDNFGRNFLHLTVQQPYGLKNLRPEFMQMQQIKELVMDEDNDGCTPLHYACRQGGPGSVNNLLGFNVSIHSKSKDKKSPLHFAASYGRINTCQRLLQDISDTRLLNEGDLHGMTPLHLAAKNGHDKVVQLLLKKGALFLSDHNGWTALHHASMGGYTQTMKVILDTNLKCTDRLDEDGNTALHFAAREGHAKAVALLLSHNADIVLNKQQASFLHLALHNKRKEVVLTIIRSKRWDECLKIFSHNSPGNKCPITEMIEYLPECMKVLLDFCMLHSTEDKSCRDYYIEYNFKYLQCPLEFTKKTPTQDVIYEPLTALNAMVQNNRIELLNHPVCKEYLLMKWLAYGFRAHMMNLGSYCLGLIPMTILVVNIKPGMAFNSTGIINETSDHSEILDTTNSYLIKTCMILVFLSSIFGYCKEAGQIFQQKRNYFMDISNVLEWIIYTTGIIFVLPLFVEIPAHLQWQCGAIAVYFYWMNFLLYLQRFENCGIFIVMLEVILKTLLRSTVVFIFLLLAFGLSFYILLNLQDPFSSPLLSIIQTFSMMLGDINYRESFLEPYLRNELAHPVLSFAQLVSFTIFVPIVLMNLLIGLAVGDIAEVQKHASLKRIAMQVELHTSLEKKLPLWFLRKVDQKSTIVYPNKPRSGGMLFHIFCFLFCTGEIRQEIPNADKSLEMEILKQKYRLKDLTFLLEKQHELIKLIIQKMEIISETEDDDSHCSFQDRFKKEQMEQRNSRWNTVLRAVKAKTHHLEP

[3] = Solubility in PBS buffer at pH 7.4; assay type: physicochemical
Outline: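 Solubility measured in phosphate buffered saline, pH 7.4.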

[4] = Clearance in human liver microsomes; assay type: ADME; conditions: read-out: CLH
[5] = Solubility in 0.01 N HCl solution in water; assay type: physicochemical
Outline: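 Solubility measured in 0.01 N hydrogen chloride solution in water.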

[6] = Clearance in rat liver microsomes; assay type: ADME; conditions: read-out: CLH
[7] = Solubility in fasted state simulated intestinal fluid at pH 6.8; assay type: ADME
[8] = target: T2, Transient receptor potential cation channel subfamily A member 1; experiment: Antagonist activity at human TRPA1 assessed as inhibition of AITC-induced calcium uptake by [45Ca2+] fluorimetry assay; outline: as §1
[9] = target: T1, Transient receptor potential cation channel subfamily A member 1; experiment: Agonist activity at rat TRPA1 by [45Ca2+] fluorimetry assay
[10] = test system: Plasma; experiment: Unbound plasma concentration in Harlan Sprague-Dawley rat model of AITC-induced flinching at 100 mg/kg, po after 1 hr; assay type: ADME, organism-based; set-up: dose 100 mg/kg, route oral; conditions: in vivo
Outline: (§2)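 Male Harlan Sprague-Dawley rats dosed orally in 2% HPMC/1% Tween-80, with a 0.1% AITC paw challenge at 1 h. Unbound plasma concentration determined with n=8, 6 and 8 for the 10, 30 and 100 mg/kg doses respectively.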

[11] = species: Rattus norvegicus; conditions: Harlan Sprague-Dawley, 100 mg/kg
[12] = target: T2, Transient receptor potential cation channel subfamily A member 1; experiment: Antagonist activity at human TRPA1 assessed as inhibition of AITC-induced calcium uptake at 2 uM by [45Ca2+] fluorimetry assay
Outline: (§3)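 45Ca2+ uptake fluorimetry in cells expressing rat or human TRPA1, run in parallel for both species. The value is single-point percent inhibition at 2 µM test compound, reported when no IC50 was obtained. Compounds were also run without agonist to check for channel agonism.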

[13] = target: Transient receptor potential cation channel subfamily A member 1 (Rattus norvegicus) (UniProt Q6RI86); experiment: Antagonist activity at rat TRPA1 assessed as inhibition of AITC-induced calcium uptake at 2 uM by [45Ca2+] fluorimetry assay; outline: as §3
Chain of Transient receptor potential cation channel subfamily A member 1 (Rattus norvegicus) (Q6RI86 whole entry): as the sequence (Q6RI86 whole entry) above

[14] = Ratio of fCmax in fed Sprague-Dawley rat at 100 mg/kg, po to IC50 for antagonist activity at rat TRPA1 by [45Ca2+] fluorimetry assay
Outline: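 Male Sprague-Dawley rats (n = 3), fed, were given an oral dose in 2% HPMC, 1% Tween 80 in water, adjusted to pH 2.2 with MSA. The unbound Cmax from this PK study was divided by the rat TRPA1 IC50. That IC50 came from a 45Ca2+ fluorimetry antagonism assay in cells expressing rat TRPA1.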

[15] = test system: Rattus norvegicus; experiment: Effect on open filed activity in Harlan Sprague-Dawley rat model of AITC-induced flinching at 30 to 100 mg/kg, po; assay type: organism-based; set-up: dose 30-100 mg/kg, route oral; conditions: in vivo
[16] = Oral bioavailability in fasted Sprague-Dawley rat at 30 mg/kg; assay type: ADME, organism-based; conditions: in vivo
Outline: (§4)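 Male Sprague-Dawley rats (n = 3) dosed po in 2% HPMC, 1% Tween 80 in H2O, pH 2.2 with MSA. Animals fasted during the PK study.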

[17] = test system: Rattus norvegicus; experiment: fCmax in fasted Sprague-Dawley rat at 30 mg/kg, po; assay type: ADME, organism-based; set-up: dose 30 mg/kg, route oral; conditions: in vivo; outline: as §4
[18] = species: Rattus norvegicus; conditions: Harlan Sprague-Dawley, 30 to 100 mg/kg
[19] = Ratio of unbound plasma concentration in Harlan Sprague-Dawley rat model of AITC-induced flinching at 30 mg/kg, po after 1 hr to IC50 for antagonist activity at rat TRPA1 by [45Ca2+] fluorimetry assay; assay type: organism-based; set-up: dose 30 mg/kg, route oral; conditions: in vivo
Outline: (§5)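 Male Harlan Sprague-Dawley rats were dosed orally in 2% HPMC/1% Tween-80. After 1 h, 0.1% AITC was injected into the left ventral hind paw. Unbound plasma concentration was measured (n=8 at 10 and 100 mg/kg, n=6 at 30 mg/kg) and divided by the rat TRPA1 IC50. That IC50 came from a 45Ca2+ fluorimetry antagonism assay in cells expressing rat TRPA1.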

[20] = Fraction unbound in rat plasma by equilibrium dialysis method; assay type: ADME, cell-free
[21] = test system: Plasma; experiment: Unbound plasma concentration in Harlan Sprague-Dawley rat model of AITC-induced flinching at 30 mg/kg, po after 1 hr; assay type: ADME, organism-based; set-up: dose 30 mg/kg, route oral; conditions: in vivo; outline: as §2
[22] = Ratio of unbound plasma concentration in Harlan Sprague-Dawley rat model of AITC-induced flinching at 10 mg/kg, po after 1 hr to IC50 for antagonist activity at rat TRPA1 by [45Ca2+] fluorimetry assay; assay type: organism-based; set-up: dose 10 mg/kg, route oral; conditions: in vivo; outline: as §5
[23] = Volume of distribution at steady state in Sprague-Dawley rat at 0.5 mg/kg, iv; assay type: ADME, organism-based; set-up: dose 0.5 mg/kg, route intravenous; conditions: in vivo, read-out: Vdss
Outline: (§6)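 Male Sprague-Dawley rats (n = 3) given 0.5 mg/kg iv in DMSO.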

[24] = Ratio of unbound plasma concentration in Harlan Sprague-Dawley rat model of AITC-induced flinching at 100 mg/kg, po after 1 hr to IC50 for antagonist activity at rat TRPA1 by [45Ca2+] fluorimetry assay; assay type: organism-based; set-up: dose 100 mg/kg, route oral; conditions: in vivo; outline: as §5
[25] = Half life in Sprague-Dawley rat at 0.5 mg/kg, iv; assay type: ADME, organism-based; set-up: dose 0.5 mg/kg, route intravenous; conditions: in vivo; outline: as §6
[26] = test system: Rattus norvegicus; experiment: fCmax in fed Sprague-Dawley rat at 100 mg/kg, po; assay type: ADME, organism-based; set-up: dose 100 mg/kg, route oral; conditions: in vivo
Outline: (§7)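 Male Sprague-Dawley rats (n = 3) dosed po at 100 mg/kg in 2% HPMC, 1% Tween 80 in H2O, pH 2.2 with MSA. Animals fed during the PK study.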

[27] = Clearance in Sprague-Dawley rat at 0.5 mg/kg, iv; assay type: ADME, organism-based; set-up: dose 0.5 mg/kg, route intravenous; conditions: in vivo; outline: as §6
[28] = test system: Plasma; experiment: Unbound plasma concentration in Harlan Sprague-Dawley rat model of AITC-induced flinching at 10 mg/kg, po after 1 hr; assay type: ADME, organism-based; set-up: dose 10 mg/kg, route oral; conditions: in vivo; outline: as §2
[29] = test system: Rattus norvegicus; experiment: Unbound clearance in Sprague-Dawley rat at 0.5 mg/kg, iv; assay type: ADME, organism-based; set-up: dose 0.5 mg/kg, route intravenous; conditions: in vivo; outline: as §6
[30] = Oral bioavailability in fed Sprague-Dawley rat at 100 mg/kg; assay type: ADME, organism-based; conditions: in vivo; outline: as §7
[31] = test system: Rattus norvegicus; experiment: fCmax in fasted Sprague-Dawley rat at 10 mg/kg, po; assay type: ADME, organism-based; set-up: dose 10 mg/kg, route oral; conditions: in vivo; outline: as §4
[32] = Oral bioavailability in fasted Sprague-Dawley rat at 10 mg/kg; assay type: ADME, organism-based; conditions: in vivo; outline: as §4

Structure (SMILES)	pIC50 [1]	pEC50 [2]	solubility [3] [µg/mL]	microsomal CLint [4] [µL/min/mg]	solubility [5] [µg/mL]	microsomal CLint [6] [µL/min/mg]	solubility [7] [µg/mL]	pIC50 [8]	pEC50 [9]	also measured
COCCCOc1cccc(C2NC(=S)Nc3c2oc2c(F)cccc32)c1 (centres undefined)	6.85	< 4.40	17 (≈ 44 µM)	70	14 (≈ 36.2 µM)	140	66 (≈ 171 µM)	6.70	< 4.40	–
COCCCOc1cccc([C@@H]2NC(=S)Nc3c2oc2ncccc32)c1	–	–	–	–	–	–	–	< 4.40	–	Cp(f) [10]: 0.37 µM; inhibition [11]: inactive
O=C1C2=C(NC(=S)NC2c2cccc(OCc3ccccn3)c2)c2ccccc21 (centres undefined)	6.64	< 4.40	10 (≈ 25 µM)	180	1 (≈ 2.5 µM)	310	200 (≈ 501 µM)	6.52	< 4.40	–
COCCCOc1cccc([C@H]2NC(=S)Nc3c2oc2ccccc32)c1	6.64	< 4.40	1 (≈ 2.71 µM)	90	1 (≈ 2.71 µM)	350	23 (≈ 62.4 µM)	6.23	< 4.40	–
COCCCOc1ccnc(C2NC(=S)NC3=C2C(=O)c2ccccc23)c1 (centres undefined)	< 5.70	< 4.40	62 (≈ 163 µM)	43	500 (≈ 1310 µM)	220	39 (≈ 102 µM)	< 5.70	< 4.40	inhibition [12]: 1%; inhibition [13]: 0%
S=C1Nc2c(oc3ncccc23)C(c2cccc(OCc3cccnc3)c2)N1 (centres undefined)	5.89	< 4.40	15 (≈ 38.6 µM)	100	200 (≈ 515 µM)	40	21 (≈ 54.1 µM)	6.03	< 4.40	–
COCCCOc1cccc(C2NC(=S)NC3=C2C(=O)c2ccccc23)c1 (racemic)	7.55	< 4.40	10 (≈ 26.3 µM)	–	1 (≈ 2.63 µM)	–	23 (≈ 60.5 µM)	7.52	< 4.40	–
COCCCOc1cccc(C2NC(=S)NC3=C2C(=O)c2ccccc23)n1 (centres undefined)	6.00	< 4.40	36 (≈ 94.4 µM)	160	17 (≈ 44.6 µM)	230	35 (≈ 91.8 µM)	6.01	< 4.40	–
COCCCOc1cccc([C@H]2NC(=S)Nc3c2oc2ncccc32)c1	7.35	< 4.40	21 (≈ 56.8 µM)	30	28 (≈ 75.8 µM)	90	46 (≈ 125 µM)	6.77	< 4.40	Ratio [14]: 14; Activity [15]: Non-toxic; bioavailability [16]: 13%; fCmax [17]: 0.082 µM; inhibition [18]: Active; Cp(f) [10]: 0.74 µM; Ratio [19]: 5; fraction unbound [20]: 0.085; Cp(f) [21]: 0.22 µM; Ratio [22]: 1; Vd [23]: 4 L/kg; Ratio [24]: 16; half-life [25]: 72 min; fCmax [26]: 0.612 µM; clearance [27]: 50 mL/min/kg; Cp(f) [28]: 0.048 µM; CL free [29]: 36 L/h/kg; bioavailability [30]: 79%
COCCCOc1cccc([C@H]2NC(=S)NC3=C2C(=O)c2ccccc23)c1	7.72	< 4.40	4 (≈ 10.5 µM)	150	5 (≈ 13.1 µM)	230	12 (≈ 31.5 µM)	7.59	< 4.40	fraction unbound [20]: 0.01; fCmax [31]: 0.005 µM; bioavailability [32]: 10%; Vd [23]: 4.7 L/kg; half-life [25]: 126 min; clearance [27]: 48.3 mL/min/kg; CL free [29]: 290 L/h/kg
COCCCOc1cc(C2NC(=S)NC3=C2C(=O)c2ccccc23)ccn1 (centres undefined)	< 4.40	< 4.40	–	82	22 (≈ 57.7 µM)	350	–	< 4.40	< 4.40	–
COCCCOc1cncc(C2NC(=S)NC3=C2C(=O)c2ccccc23)c1 (centres undefined)	6.28	< 4.40	2.8 (≈ 7.34 µM)	90	120 (≈ 315 µM)	200	14 (≈ 36.7 µM)	5.92	< 4.40	–
O=C1C2=C(NC(=S)NC2c2cccc(OCc3cccnc3)c2)c2ccccc21 (centres undefined)	6.44	< 4.40	1 (≈ 2.5 µM)	150	140 (≈ 350 µM)	250	15 (≈ 37.5 µM)	6.15	< 4.40	–
